Laboratory results published in ChEMBL document CHEMBL4371070, “Design, synthesis of novel purin-6-one derivatives as phosphodiesterase 2 (PDE2) inhibitors: The neuroprotective and anxiolytic-like effects” (Bioorg Med Chem Lett, 2019).
The source made the active and inactive calls. The calls are words filed in the database; no cut-off is given here.

Legend:
[1] = target: cGMP-dependent 3',5'-cyclic phosphodiesterase (Homo sapiens, UniProt O00408); test: Inhibition of PDE2 (unknown origin) using [3H]cAMP or [3H]cGMP as substrate measured after 30 mins by liquid scintillation counting method
Mus musculus [2] = test: Anxiolytic activity in ICR mouse model of chronic stress-induced cognitive impairment assessed as increase in time spent in open arms at 2 mg/kg, ip measured for 5 mins test period by elevated plus maze test; format: functional, organism-based
Phosphodiesterase 1 = Phosphodiesterase 1 (Homo sapiens, UniProt P54750+Q01064+Q14123); test: Inhibition of PDE1 (unknown origin) using [3H]cAMP or [3H]cGMP as substrate measured after 30 mins by liquid scintillation counting method; format: protein assay
Phosphodiesterase 4 = Phosphodiesterase 4 (Homo sapiens, UniProt P27815+Q08499+Q07343+Q08493); test: Inhibition of PDE4 (unknown origin) using [3H]cAMP or [3H]cGMP as substrate measured after 30 mins by liquid scintillation counting method; format: protein assay
[3] = target: cGMP-specific 3',5'-cyclic phosphodiesterase (Homo sapiens, UniProt O76074); test: Inhibition of PDE5 (unknown origin) using [3H]cAMP or [3H]cGMP as substrate measured after 30 mins by liquid scintillation counting method
[4] = target: High affinity cGMP-specific 3',5'-cyclic phosphodiesterase 9A (Homo sapiens, UniProt O76083); test: Inhibition of PDE9 (unknown origin) using [3H]cAMP or [3H]cGMP as substrate measured after 30 mins by liquid scintillation counting method
[5] = target: cAMP and cAMP-inhibited cGMP 3',5'-cyclic phosphodiesterase 10A (Homo sapiens, UniProt Q9Y233); test: Inhibition of PDE10 (unknown origin) using [3H]cAMP or [3H]cGMP as substrate measured after 30 mins by liquid scintillation counting method
[6] = Toxicity in ICR mouse assessed as effect on locomotory activity at 0.5 to 2 mg/kg, ig administered as single dose via gavage measured for 10 mins; format: organism-based; conditions: in vivo, po
Outline: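 Locomotor activity test in chronically stressed mice; locomotion counts recorded 10 minutes after a single oral treatment. Mean ± SEM, n = 6.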

[7] = Half life in ICR mouse at 2 mg/kg, po by LC-MS/MS analysis; format: ADME, organism-based; conditions: in vivo
[8] = Tmax in ICR mouse at 2 mg/kg, po by LC-MS/MS analysis; format: ADME, organism-based; conditions: in vivo
[9] = Cmax in ICR mouse at 2 mg/kg, po by LC-MS/MS analysis; format: ADME, organism-based; set-up: dose 2 mg/kg, route oral; conditions: in vivo
[10] = AUC (0 to infinity) in ICR mouse at 2 mg/kg, po by LC-MS/MS analysis; format: ADME, organism-based; set-up: dose 2 mg/kg, time infinity, route oral; conditions: in vivo
[11] = Ratio of drug level in ICR mouse brain to plasma at 2 mg/kg, po measured after 0.5 hrs by LC-MS/MS analysis; format: ADME, organism-based; conditions: brain and plasma, read-out: BPR
Outline: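 Oral dose of 2 mg/kg in mice. Brain and plasma drug levels taken at 0.5 h after oral administration, and expressed as brain-to-plasma ratio.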

Mus musculus [12] = species: Mus musculus; test: Inhibition of PDE2 in mouse HT22 cells assessed as suppression of corticosterone-induced decrease in cGMP level at 1 uM after 24 hrs by ELISA; format: cell-based
Outline: (§1)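 Corticosterone at 100 μM applied to HT-22 cells for 30 min, followed by compound for 24 h. Intracellular cGMP and cAMP levels measured. Mean ± SEM, n = 6; compared with vehicle-treated corticosterone group.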

Mus musculus [13] = species: Mus musculus; test: Inhibition of PDE2 in mouse HT22 cells assessed as suppression of corticosterone-induced decrease in cAMP level at 1 uM after 24 hrs by ELISA; format: cell-based; outline: as §1
Mus musculus [14] = test: Anxiolytic activity in ICR mouse model of chronic stress-induced cognitive impairment assessed as increase in time spent in open arms at 0.5 mg/kg, ip measured for 5 mins test period by elevated plus maze test; format: functional, organism-based
Outline: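 Chronically stressed mice given the reference drug at 0.5 mg/kg i.p., then tested in the elevated plus-maze for open-arm measures. Mean ± SEM, n = 6, versus vehicle-treated stressed group.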

Sequence of cGMP-dependent 3',5'-cyclic phosphodiesterase (O00408 whole entry): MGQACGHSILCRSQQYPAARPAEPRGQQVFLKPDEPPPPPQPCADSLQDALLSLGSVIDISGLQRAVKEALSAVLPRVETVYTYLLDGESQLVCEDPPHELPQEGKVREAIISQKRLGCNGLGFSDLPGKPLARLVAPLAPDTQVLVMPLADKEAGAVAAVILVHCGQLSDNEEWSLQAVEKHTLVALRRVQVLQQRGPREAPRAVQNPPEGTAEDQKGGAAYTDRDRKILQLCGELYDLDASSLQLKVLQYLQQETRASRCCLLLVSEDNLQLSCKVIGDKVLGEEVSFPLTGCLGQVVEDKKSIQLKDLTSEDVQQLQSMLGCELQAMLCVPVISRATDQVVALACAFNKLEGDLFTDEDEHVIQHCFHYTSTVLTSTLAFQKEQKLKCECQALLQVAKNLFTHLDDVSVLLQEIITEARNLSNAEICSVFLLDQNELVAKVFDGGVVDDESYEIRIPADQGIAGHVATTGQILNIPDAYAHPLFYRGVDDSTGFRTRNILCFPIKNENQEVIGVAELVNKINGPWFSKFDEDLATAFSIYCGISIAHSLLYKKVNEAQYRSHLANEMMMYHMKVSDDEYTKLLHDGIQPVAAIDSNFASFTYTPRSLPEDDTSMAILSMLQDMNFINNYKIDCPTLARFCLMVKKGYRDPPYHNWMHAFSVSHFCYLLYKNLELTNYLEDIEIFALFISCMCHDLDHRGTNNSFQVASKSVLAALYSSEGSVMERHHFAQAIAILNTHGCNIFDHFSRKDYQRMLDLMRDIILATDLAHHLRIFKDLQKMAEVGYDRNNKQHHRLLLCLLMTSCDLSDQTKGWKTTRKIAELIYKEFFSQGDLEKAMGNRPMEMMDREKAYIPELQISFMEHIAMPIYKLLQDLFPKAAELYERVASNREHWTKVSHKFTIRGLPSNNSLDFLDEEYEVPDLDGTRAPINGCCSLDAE
Sequence of High affinity cGMP-specific 3',5'-cyclic phosphodiesterase 9A (O76083 whole entry): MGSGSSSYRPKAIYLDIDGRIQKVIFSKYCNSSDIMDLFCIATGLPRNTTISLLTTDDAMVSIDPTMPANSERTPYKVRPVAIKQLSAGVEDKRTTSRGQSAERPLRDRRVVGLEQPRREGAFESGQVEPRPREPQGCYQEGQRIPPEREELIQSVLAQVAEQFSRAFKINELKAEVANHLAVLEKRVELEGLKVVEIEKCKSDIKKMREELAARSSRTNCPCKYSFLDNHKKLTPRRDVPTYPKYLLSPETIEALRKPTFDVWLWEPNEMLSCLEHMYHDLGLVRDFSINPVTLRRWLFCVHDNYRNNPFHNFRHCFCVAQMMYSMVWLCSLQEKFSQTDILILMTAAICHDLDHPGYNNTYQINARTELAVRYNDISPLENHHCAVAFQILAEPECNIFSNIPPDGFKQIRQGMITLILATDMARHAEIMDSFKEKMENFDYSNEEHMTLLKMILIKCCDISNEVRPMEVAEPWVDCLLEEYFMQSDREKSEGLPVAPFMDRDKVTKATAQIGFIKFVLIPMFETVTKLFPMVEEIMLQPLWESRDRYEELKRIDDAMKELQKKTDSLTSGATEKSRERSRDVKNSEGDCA
Sequence of cAMP and cAMP-inhibited cGMP 3',5'-cyclic phosphodiesterase 10A (Q9Y233 whole entry): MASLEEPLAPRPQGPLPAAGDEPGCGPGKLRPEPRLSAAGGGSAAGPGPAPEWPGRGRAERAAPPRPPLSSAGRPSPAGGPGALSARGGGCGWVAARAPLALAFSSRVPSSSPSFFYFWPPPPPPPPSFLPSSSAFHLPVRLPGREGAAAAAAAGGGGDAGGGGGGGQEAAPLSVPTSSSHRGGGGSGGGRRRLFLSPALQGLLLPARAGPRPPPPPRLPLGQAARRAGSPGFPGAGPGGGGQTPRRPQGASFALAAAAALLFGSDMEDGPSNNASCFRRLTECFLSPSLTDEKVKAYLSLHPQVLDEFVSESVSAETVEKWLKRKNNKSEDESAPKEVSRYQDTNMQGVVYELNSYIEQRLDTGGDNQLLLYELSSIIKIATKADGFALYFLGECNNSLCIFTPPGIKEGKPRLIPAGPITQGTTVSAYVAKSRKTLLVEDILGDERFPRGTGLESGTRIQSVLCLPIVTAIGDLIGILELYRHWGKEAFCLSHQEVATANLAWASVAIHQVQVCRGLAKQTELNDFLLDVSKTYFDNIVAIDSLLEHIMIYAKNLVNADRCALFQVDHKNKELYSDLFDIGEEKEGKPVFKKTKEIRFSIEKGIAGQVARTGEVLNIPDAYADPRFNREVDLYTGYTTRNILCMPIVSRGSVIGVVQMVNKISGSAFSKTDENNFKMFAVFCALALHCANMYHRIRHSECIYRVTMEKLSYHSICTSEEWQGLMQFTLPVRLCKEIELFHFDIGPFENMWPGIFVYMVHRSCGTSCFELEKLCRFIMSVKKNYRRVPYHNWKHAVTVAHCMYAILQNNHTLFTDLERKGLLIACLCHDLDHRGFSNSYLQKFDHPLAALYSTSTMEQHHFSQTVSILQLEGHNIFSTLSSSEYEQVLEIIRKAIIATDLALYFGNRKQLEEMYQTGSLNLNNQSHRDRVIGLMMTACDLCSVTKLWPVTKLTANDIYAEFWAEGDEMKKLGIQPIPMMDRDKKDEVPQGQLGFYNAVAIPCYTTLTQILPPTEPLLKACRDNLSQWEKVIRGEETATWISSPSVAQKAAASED

Row | Structure (SMILES) | IC50 [1] [µM] | other results
1 | CC(CCc1ccccc1)n1cnc2c(=O)[nH]c(Cc3ccccc3)nc21 (stereo unspecified) | 0.31 | –
2 | CCCCCCn1cnc2c(=O)[nH]c(Cc3ccc(OC)cc3)nc21 | 3.79 | –
3 | COc1ccc(CCn2cnc3c(=O)[nH]c(Cc4ccccc4)nc32)cc1OC | 40.3 | –
4 | CCCCCCCCn1cnc2c(=O)[nH]c(Cc3ccc(OCc4ccccc4)cc3)nc21 | 2.63 | –
5 | O=c1[nH]c(Cc2ccc(OCc3ccccc3)cc2)nc2c1ncn2CCc1ccccc1 | 5.8 | –
6 | CCCCCCn1cnc2c(=O)[nH]c(Cc3ccccc3)nc21 | 5.94 | –
7 | COc1ccc(CCn2cnc3c(=O)[nH]c(Cc4ccc(OCc5ccccc5)cc4)nc32)cc1OC | > 50 | –
8 | CC(c1cccc2ccccc12)N1C=NC2C(=O)NC(Cc3ccccc3)=NC21 (stereo unspecified) | 0.57 | –
9 | CN1C(=O)CN=C(c2ccccc2)c2cc(Cl)ccc21 | – | Activity (Mus musculus [2]): Active
10 | O=c1[nH]c(Cc2ccccc2)nc2c1ncn2CCc1cccs1 | 17 | –
11 | CCCCC(CC)Cn1cnc2c(=O)[nH]c(Cc3ccc(OCc4ccccc4)cc3)nc21 (stereo unspecified) | 0.072 | IC50 (Phosphodiesterase 1): > 500 µM; IC50 (Phosphodiesterase 4): > 500 µM; IC50 [3]: > 500 µM; IC50 [4]: 13.9 µM; IC50 [5]: > 500 µM
12 | O=c1[nH]c(Cc2ccccc2)nc2c1ncn2CCc1c[nH]c2ccccc12 | > 50 | –
13 | O=c1[nH]c(Cc2ccccc2)nc2c1ncn2Cc1ccc2ccccc2c1 | 3.99 | –
14 | CCCCC(CC)Cn1cnc2c(=O)[nH]c(Cc3ccccc3)nc21 (stereo unspecified) | 1.24 | –
15 | CCCCn1cnc2c(=O)[nH]c(Cc3ccc(OC)cc3)nc21 | 1.94 | –
16 | COc1cccc(CCn2cnc3c(=O)[nH]c(Cc4ccccc4)nc32)c1 | 11 | –
17 | CCCCC(CC)Cn1cnc2c(=O)[nH]c(Cc3ccc(OC)cc3)nc21 (stereo unspecified) | 0.081 | IC50 (Phosphodiesterase 1): > 500 µM; IC50 (Phosphodiesterase 4): > 500 µM; IC50 [3]: > 500 µM; IC50 [4]: 32.3 µM; IC50 [5]: > 500 µM; Activity [6]: Non-Toxic; half-life [7]: 84 min; Tmax [8]: 31.8 min; Cmax [9]: 511 ng/mL; AUC(0-inf) [10]: 646 ng·h/mL; Kp at 0.5 h [11]: 0.56
18 | CCCCCCCCn1cnc2c(=O)[nH]c(Cc3ccccc3)nc21 | 4.28 | –
19 | COc1ccc(Cc2nc(O)c3c(C)nc([C@@H](CCCc4ccccc4)[C@@H](C)O)n3n2)cc1OC | – | inhibition (Mus musculus [12]): Active; inhibition (Mus musculus [13]): Active; Activity (Mus musculus [14]): inactive
20 | O=c1[nH]c(Cc2ccccc2)nc2c1ncn2CCc1ccccc1 | 7.27 | –
21 | CCCCn1cnc2c(=O)[nH]c(Cc3ccc(OCc4ccccc4)cc3)nc21 | 5.46 | –
22 | CCCCn1cnc2c(=O)[nH]c(Cc3ccccc3)nc21 | 4.32 | –
23 | CCCCCCn1cnc2c(=O)[nH]c(Cc3ccc(OCc4ccccc4)cc3)nc21 | 3.91 | –
